A short description of series [1]: Selectivity index, ratio of CC50 for human HuH5.2 cells to EC50 for HCV genotype 1 harboring luc-ubi-neo fusion gene. In outline: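 SI is CC₅₀/EC₅₀, both measured in Huh-5-2 replicon cells seeded at 5 × 10³/well. For CC₅₀, serial dilutions in complete DMEM without G418 were added 24 h after seeding, cells grew 3 days at 37 °C, and cell number was read by WST-1. EC₅₀ came from the 4-day replicon luciferase assay run with G418.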

Series [2] in a line: Inhibition of HCV recombinant NS5B polymerase using [alpha32p]GTP after 30 mins by scintillation counting. Also noted: species or system Hepacivirus hominis. In outline: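 Recombinant NS5B primer/template-directed transcription in 30 mM Tris–HCl pH 7.2; compounds at various concentrations from 10% DMSO–water stocks, final DMSO 1%; stopped with 33 mM EDTA; products captured on DEAE filters, washed with 5% dibasic sodium phosphate, scintillation counted. IC50 estimated from primary cpm data, triplicate.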

Series [3] deals with Hepatitis C virus. Kind of series: Antiviral activity against HCV genotype 1 harboring luc-ubi-neo fusion gene infected in human Huh7 cells assessed as inhibition of viral RNA replication after 4 days by luciferase assay. The series is classed as functional, organism-based, Hepacivirus hominis. As to conditions: genotype 1, Huh-7, 96 h. The method in brief:
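Huh-5-2 cells (Huh-7 carrying a subgenomic genotype 1 HCV replicon with luc-ubi-neo fusion gene) were seeded at 5 × 10³/well in complete DMEM with G418 and held 24 h at 37 °C, 5% CO₂. Medium was refreshed with G418 and compounds added from DMSO stock, then incubated 4 days at 37 °C. Luciferase was read out, and EC₅₀ was taken as 50% inhibition of replicon RNA replication. Interferon α-2b at 10,000 units/well served as reference.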

Series [4] can be described thus: Cytotoxicity against human HuH5.2 cells after 3 days by WST-1 assay. Type of series: cell-based, Huh-5-2. The method in brief: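 Huh-7-derived Huh-5-2 cells carrying subgenomic genotype 1 HCV replicon (luc-ubi-neo); 5 × 10³ cells/well seeded in complete DMEM with G418; serial compound dilutions in DMEM without G418 added 24 h after seeding; proliferation 3 days at 37 °C; cell number by WST-1. CC50 = concentration reducing cell proliferation by 50%.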
For orientation: Tetrazolium assays rely on reduction of a dye to a coloured formazan, in cell work by metabolically active cells.

Bounds are passed on as bounds.

As to `O=c1c(OCc2ccccc2Br)c(-c2ccccc2)oc2cc(O)cc(O)c12`, the “Ratio CC50/EC50” value in series [1] is recorded as 1.3. In addition, the 50% inhibitory concentration (IC50) (usually the midpoint of a concentration-inhibition curve) in series [2] is 10.5 µM. Also, in series [3], the EC50 (as a rule, the concentration that produces a half-maximal response) was 9 µM. Also, half-maximal cytotoxicity in series [4] (CC50 at 72 h) was put at 12 µM.

As to `N#CCCCOc1ccccc1C(=O)/C=C(\O)C(=O)O`, the IC50 in series [2] stood at 0.35 µM.

On to `O=c1c(OCc2cccc(Cl)c2)c(-c2ccccc2)oc2cc(O)cc(O)c12`, for which the “Ratio CC50/EC50” value in series [1] worked out at 1.8. Also, the IC50 in series [2] was 0.1 µM. Besides, the EC50 in series [3] was found to be 25 µM. In series [4], the CC50 (usually the concentration giving 50% cytotoxicity) at 72 h was 46 µM.

In the case of `O=c1c(OCc2cccc(Br)c2)c(-c2ccccc2)oc2cc(O)cc(O)c12`, the “Ratio CC50/EC50” value in series [1] came to 0.8. For the same compound, the concentration for half-maximal inhibition (IC50) in series [2] worked out at 4.6 µM. Moreover, in series [3], the EC50 amounted to 18 µM. For the same compound, in series [4], the half-maximal cytotoxic concentration (CC50) at 72 h turned out to be 15 µM.

Regarding `N#Cc1cccc(COc2c(-c3ccccc3)oc3cc(O)cc(O)c3c2=O)c1`, the “Ratio CC50/EC50” value in series [1] is 0.6. Also, in series [2], the IC50 worked out at 0.2 µM. Also, in series [3], the EC50 worked out at 36 µM. In series [4], this compound yielded a CC50 at 72 h of 21 µM.

As to `O=c1c(OCc2cccc([N+](=O)[O-])c2)c(-c2ccccc2)oc2cc(O)cc(O)c12`, the “Ratio CC50/EC50” value in series [1] is 6.2. Besides, the IC50 in series [2] is 6.4 µM. In addition, the EC50 in series [3] was 5 µM. In addition, in series [4], the CC50 at 72 h came out at 31 µM.

Regarding `Cc1cccc(COc2c(-c3ccccc3)oc3cc(O)cc(O)c3c2=O)c1`, the “Ratio CC50/EC50” value in series [1] was found to be 1. Moreover, in series [2], the half-inhibitory concentration (IC50) was 30 µM. The concentration giving a half-maximal response (EC50) in series [3] worked out at 28 µM. Moreover, it took 29 µM to reach half-maximal cytotoxicity in series [4] (CC50 at 72 h).

As to `COc1cccc(COc2c(-c3ccccc3)oc3cc(O)cc(O)c3c2=O)c1`, the IC50 in series [2] was found to be 21 µM. In addition, the EC50 in series [3] was 22 µM. The compound further showed a CC50 at 72 h in series [4] of 28 µM.

Turning to `O=c1c(OCc2ccc(Cl)cc2)c(-c2ccccc2)oc2cc(O)cc(O)c12`, in series [1], the “Ratio CC50/EC50” value came to 2.4. Also, the half-maximal inhibitory concentration (IC50) in series [2] is 0.3 µM. Also, the concentration giving a half-maximal response (EC50) in series [3] came out at 15 µM. The compound further came in with a CC50 at 72 h in series [4] of 36 µM.

With `O=c1c(OCc2ccc(Br)cc2)c(-c2ccccc2)oc2cc(O)cc(O)c12`, the “Ratio CC50/EC50” value in series [1] is reported as 0.2. For the same compound, the IC50 in series [2] was found to be 1.4 µM. The EC50 in series [3] came out at 12 µM. In series [4], this compound had a cytotoxic concentration (CC50) at 72 h of 2 µM.

On to `N#Cc1ccc(COc2c(-c3ccccc3)oc3cc(O)cc(O)c3c2=O)cc1`, for which, in series [1], the “Ratio CC50/EC50” value came to 4.8. For the same compound, in series [2], the IC50 stood at 1.3 µM. In series [3], the concentration for a half-maximal effect (EC50) is 10 µM. The compound also registered a CC50 at 72 h in series [4] of 48 µM.

Regarding `O=c1c(OCc2ccc([N+](=O)[O-])cc2)c(-c2ccccc2)oc2cc(O)cc(O)c12`, the “Ratio CC50/EC50” value in series [1] was determined as 5.7. The IC50 in series [2] is above 50 µM. Moreover, the EC50 in series [3] came out at 7 µM. The same compound displayed a half-maximal cytotoxic concentration (CC50) at 72 h in series [4] of 40 µM.

Regarding `Cc1ccc(COc2c(-c3ccccc3)oc3cc(O)cc(O)c3c2=O)cc1`, the “Ratio CC50/EC50” value in series [1] was 2.9. In addition, the IC50 in series [2] was 45.2 µM. For the same compound, in series [3], the half-maximal effective concentration (EC50) stood at 14 µM. The compound further had a CC50 at 72 h in series [4] of 40 µM.

As to `COc1ccc(COc2c(-c3ccccc3)oc3cc(O)cc(O)c3c2=O)cc1`, the “Ratio CC50/EC50” value in series [1] is 5.7. Also, the IC50 in series [2] is 29.5 µM. In series [3], the concentration for a half-maximal effect (EC50) is 10 µM. This compound also registered a CC50 at 72 h in series [4] of 57 µM.

On to `O=c1c(OCc2ccccc2Cl)c(-c2ccccc2)oc2cc(O)cc(O)c12`, for which, in series [2], the concentration for half-maximal inhibition (IC50) was above 50 µM. Moreover, the concentration for a half-maximal effect (EC50) in series [3] was found to be 38 µM. In series [4], this compound gave a half-maximal cytotoxic concentration (CC50) at 72 h above 100 µM.

With `N#Cc1ccccc1COc1c(-c2ccccc2)oc2cc(O)cc(O)c2c1=O`, the 50% inhibitory concentration (IC50) in series [2] amounted to 11 µM. For the same compound, in series [3], the EC50 amounted to 5 µM. The compound further came in with a CC50 at 72 h in series [4] above 100 µM.

On to `O=c1c(OCc2ccccc2[N+](=O)[O-])c(-c2ccccc2)oc2cc(O)cc(O)c12`, for which the “Ratio CC50/EC50” value in series [1] came to 4.3. Besides, the IC50 in series [2] is above 50 µM. Moreover, the EC50 in series [3] stood at 12 µM. In series [4], this compound registered a CC50 at 72 h of 51 µM.

For `Cc1ccccc1COc1c(-c2ccccc2)oc2cc(O)cc(O)c2c1=O`, the “Ratio CC50/EC50” value in series [1] is 1.6. In addition, the IC50 in series [2] was determined as 7.2 µM. Further, the 50% effective concentration (EC50) in series [3] turned out to be 34 µM. The compound further had a CC50 at 72 h in series [4] of 55 µM.

For `COc1ccccc1COc1c(-c2ccccc2)oc2cc(O)cc(O)c2c1=O`, the “Ratio CC50/EC50” value in series [1] came out at 1.9. The concentration for half-maximal inhibition (IC50) in series [2] is above 50 µM. Besides, in series [3], the EC50 was determined as 28 µM. Moreover, the CC50 at 72 h in series [4] was determined as 53 µM.
